Our source for the Drug uptake, Activity and MIC values is ChEMBL document CHEMBL4017525, “Lactam-Stapled Cell-Penetrating Peptides: Cell Uptake and Membrane Binding Properties” (J Med Chem, 2017).

Calls of active or inactive are those of the source. The calls are words filed in the database; no cut-off is given here.

Data set [1] is described as follows: Drug uptake in HEK293 cells at 2 uM after 4 hrs using fluorescein labeled compound by flow cytometric analysis. It counts as ADME, cell-based. The conditions noted are these: human, hek293, 4 h. A digest of the protocol: (§1)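 Adherent cells were exposed to fluorescein-labeled peptide at 2 μM for 4 h in serum-free medium. Trypan blue (0.4% end concentration) was added before flow cytometry to quench surface-bound fluorescence. Intracellular signal was normalized to carboxyfluorescein-labeled R9, as the mean ± SD of two independent experiments.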
In general terms: In flow cytometry, cells or beads pass a laser one at a time.

Data set [2] is described as follows: Drug uptake in human HeLa cells at 2 uM after 4 hrs using fluorescein labeled compound by flow cytometric analysis. It counts as ADME, cell-based. A digest of the protocol:
as §1

Data set [3] relates to Lipid bilayer. In words: Binding affinity to POPC/POPG lipid vesicles assessed as induction of membrane leakage at peptide to lipid ratio of 1:25 after 30 mins by spectroflurimetric analysis. A digest of the protocol:
(§2)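 Large unilamellar vesicles (100 nm extrusion) of POPC or POPC/POPG (3/1, mol/mol) were loaded with ANTS dye and DPX quencher, and leakage was read by fluorescence dequenching. Lipid was 50 μM and peptide 2 μM (1:25), incubated 30 min at 30 °C. For lines 6 and 8, a −120 mV potential (negative inside) was set with valinomycin and outside K+ replaced by Na+.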

The next data set relates to Enterococcus faecalis. The experiment in a line: Antibacterial activity against Enterococcus faecalis ATCC 29212 after 22 hrs by resazurin based broth dilution assay. It counts as functional. The conditions noted are these: ATCC 29212, 22 h. A digest of the protocol: (§3)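 Standard broth dilution assay determining MIC against two Gram-negative and two Gram-positive strains. Values are the mean of two independent experiments.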

Data set [4] relates to Lipid bilayer. The experiment in a line: Binding affinity to POPC/POPG lipid vesicles assessed as induction of membrane leakage at peptide to lipid ratio of 1:25 at transmembrane potential of -120 mV after 30 mins by spectroflurimetric analysis. A digest of the protocol: as §2
Another data set concerns HeLa. In words: Cytotoxicity against human HeLa cells at 2 uM after 4 hrs using fluorescein labeled compound by flow cytometric analysis. It is filed as cell-based.
In the next data set the test system is Staphylococcus aureus. In words: Antibacterial activity against Staphylococcus aureus ATCC 25923 after 22 hrs by resazurin based broth dilution assay. It is filed as functional. The conditions noted are these: ATCC 25923, 22 h. A digest of the protocol:
as §3
(In general: Alamar Blue is a resazurin reagent that responds to reducing activity.)

The next data set relates to HEK293. The experiment in a line: Cytotoxicity against HEK293 cells at 2 uM after 4 hrs using fluorescein labeled compound by flow cytometric analysis. It counts as cell-based. The conditions noted are these: human, hek293, 4 h.
A further data set deals with Escherichia coli. The experiment in a line: Antibacterial activity against Escherichia coli ATCC 25922 after 22 hrs by resazurin based broth dilution assay. It is filed as functional. The conditions noted are these: ATCC 25922, 22 h. A digest of the protocol: as §3
For a further data set, the system named is Pseudomonas aeruginosa. In words: Antibacterial activity against Pseudomonas aeruginosa ATCC 27853 after 22 hrs by resazurin based broth dilution assay. It is filed as functional. The conditions noted are these: ATCC 27853, 22 h. A digest of the protocol:
as §3

Data set [5] has as its system Lipid bilayer. The experiment in a line: Binding affinity to POPC lipid vesicles assessed as induction of membrane leakage at peptide to lipid ratio of 1:25 after 30 mins by spectroflurimetric analysis. A digest of the protocol: as §2
Data set [6] deals with Lipid bilayer. The experiment in a line: Binding affinity to POPC lipid vesicles assessed as induction of membrane leakage at peptide to lipid ratio of 1:25 at transmembrane potential of -120 mV after 30 mins by spectroflurimetric analysis. A digest of the protocol: as §2

As to `N=C(N)NCCC[C@H](NC(=O)[C@H](CCCNC(=N)N)NC(=O)[C@H](CCCNC(=N)N)NC(=O)[C@H](CCCNC(=N)N)NC(=O)[C@H](CCCNC(=N)N)NC(=O)[C@H](CCCNC(=N)N)NC(=O)[C@H](CCCNC(=N)N)NC(=O)[C@H](CCCNC(=N)N)NC(=O)[C@@H](N)CCCNC(=N)N)C(=O)O`, the Drug uptake result in data set [1] and in [2] was “Active” throughout.
With H-AAVLLPVLLAAP-NH2, the Drug uptake entry in data set [1] and in [2] was “Active” in each case. Moreover, the outcome in the data set on Lipid bilayer [3] and with Lipid bilayer [4] was inactive. In addition, the MIC against Enterococcus faecalis, with Staphylococcus aureus, in the data set with Escherichia coli and with Pseudomonas aeruginosa was greater than 256 µg/mL in each case. Moreover, the Activity result in the data set with HeLa and in the data set on HEK293 was “Non-Toxic” each time.
Regarding H-KLALKALKALKAALKLA-NH2, the Drug uptake entry in data set [1] and in data set [2] was “Active” each time. Also, the result in the data set on Lipid bilayer [3] and in the data set on Lipid bilayer [4] was Active. For the same compound, the MIC (usually the lowest concentration found to suppress growth) against Enterococcus faecalis worked out at 256 µg/mL; with Staphylococcus aureus it was 16 µg/mL; against Escherichia coli it was 16 µg/mL; against Pseudomonas aeruginosa it was 256 µg/mL. The Activity entry in the data set with HeLa and with HEK293 was “Non-Toxic” each time.
As to H-PLILLRLLRGQF-NH2, the Drug uptake entry in data set [1] and in [2] was “Active” in each case. Moreover, the result in the data set on Lipid bilayer [3] and in the data set on Lipid bilayer [4] was Active. The minimum inhibitory concentration (MIC) was 64 µg/mL in the data set on Enterococcus faecalis, 16 µg/mL in the data set on Staphylococcus aureus, 256 µg/mL in the data set with Escherichia coli and greater than 256 µg/mL against Pseudomonas aeruginosa. Besides, the Activity result with HeLa and with HEK293 was “Non-Toxic” each time.
Turning to H-QQRKRKIWSILAPLGTTLVKLVAGIG-NH2, the Drug uptake result in data set [1] and in data set [2] was “Active” throughout. Moreover, the Activity in the data set on Lipid bilayer [5] was 100%; in the data set with Lipid bilayer [6], 100%; with HeLa it was “Non-Toxic”; in the data set with HEK293, “Non-Toxic”. The MIC in the data set on Enterococcus faecalis was 32 µg/mL; in the data set with Staphylococcus aureus, 32 µg/mL; with Escherichia coli, 32 µg/mL; in the data set on Pseudomonas aeruginosa, 64 µg/mL.
